{
  "source": "ChEMBL document CHEMBL4680068",
  "about": "“Towards a RIOK2 chemical probe: cellular potency improvement of a selective 2-(acylamino)pyridine series” (RSC Med Chem, 2021)",
  "key": {"[1]": {"molecular_target": "Serine/threonine-protein kinase RIO2 (Homo sapiens, UniProt Q9BVS4)", "sequence (Q9BVS4 whole entry)": "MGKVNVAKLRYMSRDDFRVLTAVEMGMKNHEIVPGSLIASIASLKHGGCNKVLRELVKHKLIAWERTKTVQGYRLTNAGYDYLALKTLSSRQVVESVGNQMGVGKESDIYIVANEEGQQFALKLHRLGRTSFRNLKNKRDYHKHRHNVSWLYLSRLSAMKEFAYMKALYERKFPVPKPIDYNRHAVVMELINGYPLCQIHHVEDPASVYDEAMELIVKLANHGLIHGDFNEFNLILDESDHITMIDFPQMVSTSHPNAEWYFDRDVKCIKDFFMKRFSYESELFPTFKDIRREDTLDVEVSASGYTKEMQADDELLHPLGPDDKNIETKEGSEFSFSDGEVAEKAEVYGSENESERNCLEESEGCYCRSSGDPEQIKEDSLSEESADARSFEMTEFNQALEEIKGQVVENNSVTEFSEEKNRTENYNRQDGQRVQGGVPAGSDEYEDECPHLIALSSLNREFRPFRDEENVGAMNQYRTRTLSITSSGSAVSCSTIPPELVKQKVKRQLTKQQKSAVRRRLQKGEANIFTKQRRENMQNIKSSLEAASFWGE", "assay": "Displacement of tracer K5 from N-terminal nanoluciferase-tagged RIOK2 (unknown origin) expressed in HEK293 cells measured after 2 hrs by NanoBRET assay", "type": "cell-based"}, "[2]": {"molecular_target": "T1, Mitogen-activated protein kinase 8 (Homo sapiens, UniProt P45983)", "T1 sequence (P45983 whole entry)": "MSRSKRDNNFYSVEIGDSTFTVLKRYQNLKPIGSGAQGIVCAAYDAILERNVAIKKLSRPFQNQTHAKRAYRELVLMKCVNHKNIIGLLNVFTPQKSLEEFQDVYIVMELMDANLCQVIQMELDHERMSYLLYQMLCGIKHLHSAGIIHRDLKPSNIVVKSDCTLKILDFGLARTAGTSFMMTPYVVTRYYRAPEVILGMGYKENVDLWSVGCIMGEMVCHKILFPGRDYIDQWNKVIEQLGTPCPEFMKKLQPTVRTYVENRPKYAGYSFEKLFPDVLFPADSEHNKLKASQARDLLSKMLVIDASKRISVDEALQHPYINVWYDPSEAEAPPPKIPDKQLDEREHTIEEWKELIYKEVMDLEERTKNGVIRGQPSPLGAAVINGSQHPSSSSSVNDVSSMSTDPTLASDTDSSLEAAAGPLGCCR", "assay": "Inhibition of full length recombinant human MAPK8 using ATF2 as substrate incubated for 40 mins in presence of [gamma33P]ATP by radiometric scintillation analysis", "how_it_was_run": "(§1)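 Eurofins radiometric enzymatic kinase assay run at the Km of ATP for each kinase. Activity was read as incorporation of radiolabelled ATP into a peptide substrate, in a homogeneous format.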"}, "[3]": {"molecular_target": "T2, Mitogen-activated protein kinase 10 (Homo sapiens, UniProt P53779)", "T2 sequence (P53779 whole entry)": "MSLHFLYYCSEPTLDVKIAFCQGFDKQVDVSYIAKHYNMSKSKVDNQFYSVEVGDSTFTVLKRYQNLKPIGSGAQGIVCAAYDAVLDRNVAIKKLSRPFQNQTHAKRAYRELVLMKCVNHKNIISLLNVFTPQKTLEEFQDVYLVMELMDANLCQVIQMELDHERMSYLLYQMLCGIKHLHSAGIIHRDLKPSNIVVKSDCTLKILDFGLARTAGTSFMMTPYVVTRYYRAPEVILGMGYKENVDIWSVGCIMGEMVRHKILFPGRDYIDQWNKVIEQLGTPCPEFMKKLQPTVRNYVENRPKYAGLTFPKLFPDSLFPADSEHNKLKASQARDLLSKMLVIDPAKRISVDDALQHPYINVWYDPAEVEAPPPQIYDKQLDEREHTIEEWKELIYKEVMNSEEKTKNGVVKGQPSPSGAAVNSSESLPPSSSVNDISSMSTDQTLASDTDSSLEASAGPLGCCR", "assay": "Inhibition of full length recombinant human MAPK10 using peptide substrate incubated for 40 mins in presence of [gamma33P]ATP by radiometric scintillation analysis", "how_it_was_run": "as §1"}, "[4]": {"molecular_target": "T3, Homeodomain-interacting protein kinase 1 (Homo sapiens, UniProt Q86Z02)", "T3 sequence (Q86Z02 whole entry, the tested form may be a part)": "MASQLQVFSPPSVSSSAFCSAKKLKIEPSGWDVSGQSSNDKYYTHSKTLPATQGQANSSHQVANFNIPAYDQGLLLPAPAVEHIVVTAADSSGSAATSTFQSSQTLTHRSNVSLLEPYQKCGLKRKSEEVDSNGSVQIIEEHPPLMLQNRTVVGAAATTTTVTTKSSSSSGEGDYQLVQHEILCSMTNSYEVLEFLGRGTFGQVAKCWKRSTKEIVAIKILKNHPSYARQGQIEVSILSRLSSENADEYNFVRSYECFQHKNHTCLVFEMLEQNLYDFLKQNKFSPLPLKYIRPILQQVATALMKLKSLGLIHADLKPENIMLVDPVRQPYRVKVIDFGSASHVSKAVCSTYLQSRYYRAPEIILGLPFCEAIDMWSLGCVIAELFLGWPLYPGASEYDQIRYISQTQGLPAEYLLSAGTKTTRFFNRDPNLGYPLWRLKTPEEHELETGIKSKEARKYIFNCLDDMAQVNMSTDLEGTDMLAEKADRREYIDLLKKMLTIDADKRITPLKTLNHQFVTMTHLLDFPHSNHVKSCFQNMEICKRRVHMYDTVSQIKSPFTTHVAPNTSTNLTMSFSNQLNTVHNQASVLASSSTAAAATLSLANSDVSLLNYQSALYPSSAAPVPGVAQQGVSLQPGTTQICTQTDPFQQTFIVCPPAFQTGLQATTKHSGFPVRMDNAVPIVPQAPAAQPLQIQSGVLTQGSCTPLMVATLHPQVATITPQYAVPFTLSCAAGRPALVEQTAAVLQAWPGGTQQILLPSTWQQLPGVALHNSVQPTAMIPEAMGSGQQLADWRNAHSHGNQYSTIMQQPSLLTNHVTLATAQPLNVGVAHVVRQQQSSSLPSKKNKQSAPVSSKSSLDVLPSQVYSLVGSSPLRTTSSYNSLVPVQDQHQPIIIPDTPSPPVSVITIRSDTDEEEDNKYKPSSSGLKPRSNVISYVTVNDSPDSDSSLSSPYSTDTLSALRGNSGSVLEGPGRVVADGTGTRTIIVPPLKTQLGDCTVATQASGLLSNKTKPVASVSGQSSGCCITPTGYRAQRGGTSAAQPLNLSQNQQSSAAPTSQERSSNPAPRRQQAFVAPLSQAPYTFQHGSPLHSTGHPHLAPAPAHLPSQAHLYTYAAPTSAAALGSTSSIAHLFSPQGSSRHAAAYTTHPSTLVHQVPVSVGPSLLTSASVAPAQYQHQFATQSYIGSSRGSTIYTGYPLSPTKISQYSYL", "assay": "Inhibition of human HIPK1 (158 to 555 residues) using myelin ba as substrate incubated for 40 mins in presence of [gamma33P]ATP by radiometric scintillation analysis", "how_it_was_run": "as §1"}, "[5]": {"molecular_target": "T4, Glycogen synthase kinase-3 alpha (Homo sapiens, UniProt P49840)", "T4 sequence (P49840 whole entry)": "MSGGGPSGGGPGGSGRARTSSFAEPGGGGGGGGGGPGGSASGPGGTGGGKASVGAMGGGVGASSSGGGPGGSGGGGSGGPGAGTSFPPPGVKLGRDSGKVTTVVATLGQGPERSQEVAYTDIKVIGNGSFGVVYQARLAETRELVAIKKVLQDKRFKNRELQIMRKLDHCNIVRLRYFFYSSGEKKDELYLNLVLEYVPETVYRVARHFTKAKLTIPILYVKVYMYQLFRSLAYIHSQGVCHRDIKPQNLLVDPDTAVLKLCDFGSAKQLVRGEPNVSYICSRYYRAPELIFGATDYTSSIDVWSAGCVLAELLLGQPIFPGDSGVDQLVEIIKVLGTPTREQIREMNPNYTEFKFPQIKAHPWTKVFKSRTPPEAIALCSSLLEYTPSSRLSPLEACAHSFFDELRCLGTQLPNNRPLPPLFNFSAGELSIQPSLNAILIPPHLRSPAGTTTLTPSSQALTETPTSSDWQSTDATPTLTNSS", "assay": "Inhibition of recombinant human GSK3alpha S449A mutant (2 to end residues) using YRRAAVPPSPSLSR peptide as substrate incubated for 40 mins in presence of [gamma33P]ATP by radiometric scintillation analysis", "how_it_was_run": "(§2)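 Orthogonal homogeneous enzymatic kinase assay, run by a contract provider. GSK3α activity was read as incorporation of radiolabelled ATP into a peptide substrate. ATP was at its Km.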"}, "[6]": {"molecular_target": "T5, SNF-related serine/threonine-protein kinase (Homo sapiens, UniProt Q9NRH2)", "T5 sequence (Q9NRH2 whole entry)": "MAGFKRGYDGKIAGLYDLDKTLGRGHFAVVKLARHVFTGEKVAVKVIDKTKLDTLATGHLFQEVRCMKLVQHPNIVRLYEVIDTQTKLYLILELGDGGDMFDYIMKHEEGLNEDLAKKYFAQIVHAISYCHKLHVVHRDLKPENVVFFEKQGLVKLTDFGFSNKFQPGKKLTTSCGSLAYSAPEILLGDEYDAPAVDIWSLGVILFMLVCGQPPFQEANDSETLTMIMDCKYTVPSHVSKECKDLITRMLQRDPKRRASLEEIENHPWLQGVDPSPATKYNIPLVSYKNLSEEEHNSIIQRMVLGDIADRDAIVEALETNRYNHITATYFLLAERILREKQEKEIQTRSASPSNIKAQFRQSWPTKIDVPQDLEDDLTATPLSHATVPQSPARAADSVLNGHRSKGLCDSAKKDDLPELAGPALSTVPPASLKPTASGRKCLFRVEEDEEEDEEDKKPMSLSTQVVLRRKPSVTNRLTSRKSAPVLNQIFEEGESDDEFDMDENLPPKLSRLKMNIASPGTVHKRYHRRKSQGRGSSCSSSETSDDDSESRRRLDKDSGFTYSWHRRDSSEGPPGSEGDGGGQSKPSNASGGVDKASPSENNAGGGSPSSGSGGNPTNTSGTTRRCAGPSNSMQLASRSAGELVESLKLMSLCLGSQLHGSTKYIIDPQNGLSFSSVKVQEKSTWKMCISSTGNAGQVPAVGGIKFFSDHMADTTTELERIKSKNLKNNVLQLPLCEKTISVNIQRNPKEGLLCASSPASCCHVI", "assay": "Inhibition of recombinant human SNRK E97G/P116A mutant (1 to 505 residues) using KKLRRTLSFAEPG peptide as substrate incubated for 40 mins in presence of [gamma33P]ATP by radiometric scintillation analysis", "how_it_was_run": "as §1"}, "[7]": {"molecular_target": "T1, Mitogen-activated protein kinase 8", "assay": "Binding affinity to full length recombinant human MAPK8 using ATF2 as substrate incubated for 40 mins in presence of [gamma33P]ATP by radiometric scintillation analysis", "how_it_was_run": "as §1"}, "[8]": {"molecular_target": "T2, Mitogen-activated protein kinase 10", "assay": "Binding affinity to full length recombinant human MAPK10 using peptide substrate incubated for 40 mins in presence of [gamma33P]ATP by radiometric scintillation analysis", "how_it_was_run": "as §1"}, "[9]": {"molecular_target": "T3, Homeodomain-interacting protein kinase 1", "assay": "Binding affinity to human HIPK1 (158 to 555 residues) using myelin ba as substrate incubated for 40 mins in presence of [gamma33P]ATP by radiometric scintillation analysis", "how_it_was_run": "as §1"}, "[10]": {"molecular_target": "T4, Glycogen synthase kinase-3 alpha", "assay": "Binding affinity to recombinant human GSK3alpha S449A mutant (2 to end residues) using YRRAAVPPSPSLSR peptide as substrate incubated for 40 mins in presence of [gamma33P]ATP by radiometric scintillation analysis", "how_it_was_run": "as §2"}, "[11]": {"molecular_target": "T5, SNF-related serine/threonine-protein kinase", "assay": "Binding affinity to recombinant human SNRK E97G/P116A mutant (1 to 505 residues) using KKLRRTLSFAEPG peptide as substrate incubated for 40 mins in presence of [gamma33P]ATP by radiometric scintillation analysis", "how_it_was_run": "as §1"}},
  "data": [
    {"smiles": "O=C(Cc1ccc2ccccc2c1)Nc1cc(Br)ccn1", "values": [
      {"measurement": "IC50", "setting": "[1]", "value": 13.4, "unit": "µM"}
    ]},
    {"smiles": "Cc1ccnc(NC(=O)Cc2ccc3c(c2)OCO3)c1", "values": [
      {"measurement": "IC50", "setting": "[1]", "value": "> 30", "unit": "µM"}
    ]},
    {"smiles": "COc1ccc2cc([C@H](C)C(=O)Nc3cc(C)ccn3)ccc2c1", "values": [
      {"measurement": "IC50", "setting": "[2]", "value": "> 10", "unit": "µM"},
      {"measurement": "IC50", "setting": "[3]", "value": 5.1, "unit": "µM"},
      {"measurement": "IC50", "setting": "[4]", "value": "> 10", "unit": "µM"},
      {"measurement": "IC50", "setting": "[5]", "value": 4.5, "unit": "µM"},
      {"measurement": "IC50", "setting": "[6]", "value": "> 10", "unit": "µM"},
      {"measurement": "IC50", "setting": "[1]", "value": 6.6, "unit": "µM"}
    ]},
    {"smiles": "COc1ccnc(NC(=O)[C@@H](C)c2ccc3cc(OC)ccc3c2)c1", "values": [
      {"measurement": "IC50", "setting": "[1]", "value": 5.3, "unit": "µM"}
    ]},
    {"smiles": "COc1ccc2cc(C(C)C(=O)Nc3cc(C)ccn3)ccc2c1", "note": "(racemic)", "values": [
      {"measurement": "IC50", "setting": "[2]", "value": "> 10", "unit": "µM"},
      {"measurement": "IC50", "setting": "[3]", "value": 0.78, "unit": "µM"},
      {"measurement": "IC50", "setting": "[4]", "value": "> 10", "unit": "µM"},
      {"measurement": "IC50", "setting": "[5]", "value": 1.9, "unit": "µM"},
      {"measurement": "IC50", "setting": "[6]", "value": "> 10", "unit": "µM"},
      {"measurement": "IC50", "setting": "[1]", "value": 5.2, "unit": "µM"}
    ]},
    {"smiles": "Cc1ccnc(NC(=O)Cc2ccc3c(c2)OCCO3)c1", "values": [
      {"measurement": "IC50", "setting": "[1]", "value": "> 30", "unit": "µM"}
    ]},
    {"smiles": "CCc1ccnc(NC(=O)Cc2ccc3ccccc3c2)c1", "values": [
      {"measurement": "IC50", "setting": "[1]", "value": 14.5, "unit": "µM"}
    ]},
    {"smiles": "O=C(Cc1ccc2ccccc2c1)Nc1cc(C(F)(F)F)ccn1", "values": [
      {"measurement": "IC50", "setting": "[1]", "value": 7.5, "unit": "µM"}
    ]},
    {"smiles": "O=C(Cc1ccc2ccccc2c1)Nc1cc(Cl)ccn1", "values": [
      {"measurement": "IC50", "setting": "[2]", "value": "> 10", "unit": "µM"},
      {"measurement": "IC50", "setting": "[3]", "value": 0.52, "unit": "µM"},
      {"measurement": "IC50", "setting": "[4]", "value": "> 10", "unit": "µM"},
      {"measurement": "IC50", "setting": "[5]", "value": 0.86, "unit": "µM"},
      {"measurement": "IC50", "setting": "[6]", "value": "> 10", "unit": "µM"},
      {"measurement": "IC50", "setting": "[1]", "value": 5, "unit": "µM"}
    ]},
    {"smiles": "COc1ccnc(NC(=O)Cc2ccc(-c3ccccc3)cc2)c1", "values": [
      {"measurement": "IC50", "setting": "[1]", "value": 7.6, "unit": "µM"}
    ]},
    {"smiles": "Cc1ccnc(NC(=O)CCc2ccc3ccccc3c2)c1", "values": [
      {"measurement": "IC50", "setting": "[1]", "value": "> 30", "unit": "µM"}
    ]},
    {"smiles": "COc1ccnc(NC(=O)Cc2ccc(C)c(C)c2)c1", "values": [
      {"measurement": "IC50", "setting": "[1]", "value": 28, "unit": "µM"}
    ]},
    {"smiles": "Cc1ccnc(NC(=O)Cc2ccc3ccccc3c2)c1", "values": [
      {"measurement": "IC50", "setting": "[2]", "value": "> 10", "unit": "µM"},
      {"measurement": "IC50", "setting": "[3]", "value": 4.7, "unit": "µM"},
      {"measurement": "Kd", "setting": "[7]", "value": 0.22, "unit": "µM"},
      {"measurement": "IC50", "setting": "[4]", "value": "> 10", "unit": "µM"},
      {"measurement": "Kd", "setting": "[8]", "value": 0.34, "unit": "µM"},
      {"measurement": "Kd", "setting": "[9]", "value": 1.1, "unit": "µM"},
      {"measurement": "IC50", "setting": "[5]", "value": 5.2, "unit": "µM"},
      {"measurement": "Kd", "setting": "[10]", "value": 0.87, "unit": "µM"},
      {"measurement": "IC50", "setting": "[6]", "value": "> 10", "unit": "µM"},
      {"measurement": "Kd", "setting": "[11]", "value": 0.89, "unit": "µM"}
    ]},
    {"smiles": "Cc1ccnc(NC(=O)COc2ccc3ccccc3c2)c1", "values": [
      {"measurement": "IC50", "setting": "[1]", "value": "> 30", "unit": "µM"}
    ]},
    {"smiles": "COc1ccc2cc([C@@H](C)C(=O)Nc3cc(C)ccn3)ccc2c1", "values": [
      {"measurement": "IC50", "setting": "[1]", "value": 7.6, "unit": "µM"}
    ]},
    {"smiles": "COc1ccnc(NC(=O)Cc2ccc3ccccc3c2)c1", "values": [
      {"measurement": "IC50", "setting": "[2]", "value": "> 10", "unit": "µM"},
      {"measurement": "IC50", "setting": "[3]", "value": 1.3, "unit": "µM"},
      {"measurement": "IC50", "setting": "[4]", "value": "> 10", "unit": "µM"},
      {"measurement": "IC50", "setting": "[5]", "value": 4.8, "unit": "µM"},
      {"measurement": "IC50", "setting": "[6]", "value": "> 10", "unit": "µM"},
      {"measurement": "IC50", "setting": "[1]", "value": 5.2, "unit": "µM"}
    ]}
  ]
}
